Measurements from different studies.
Lines come from different studies, so protocols differ.
Target: Dual specificity mitogen-activated protein kinase kinase 2 (MAP2K2, Homo sapiens, UniProt P36507)

Cc1ccc(NC(=O)c2ccc(CN3CCN(C)CC3)cc2)cc1Nc1nc(-c2cccnc2)cs1  remaining signal (cell-free assay; 0.5 µM): 114%
Cn1cc(Cl)c2c(Oc3c(F)cc(Nc4cc(Cl)nc(N)n4)cc3F)ccnc21  remaining binding (cell-free assay; competition with immobilised ligand; 0.1 µM): 100%
Cc1ccc(C(=O)Nc2ccc(CN3CCN(C)CC3)c(C(F)(F)F)c2)cc1C#Cc1cnc2cccnn12  remaining activity (enzyme activity; inhibitor; 23.5 nM): 97%
CC1(C)NC(=O)c2[nH]c3c(Cl)c(Cl)ccc3c2C1C#N (centres unmarked)  ΔTm (thermal stability; DSF; 10 µM): -0.4 °C
N#CCCc1ccc2c(c1)-c1[nH]c3ccc([N+](=O)[O-])cc3c1CC(=O)N2  remaining signal (cell-free assay; 0.5 µM): 90.3%
Cn1c(=O)n(-c2ccc(C(C)(C)C#N)cc2)c2c3cc(-c4cnc5ccccc5c4)ccc3ncc21  remaining activity (enzyme activity; inhibitor; 10 µM): 86%
FC(F)(F)Oc1cccc(-c2cnc3ccc(-c4ccncc4)nn23)c1  activity vs control (enzyme activity; inhibitor; radiometric; 5 µM): 94%
COc1cc2ncnc(Nc3ccc(Oc4ccccc4)cc3C)c2cc1OC  inhibition (enzyme activity; inhibitor; 1 µM): 41%
O=C1NC(=O)c2cc(Nc3ccc(F)cc3)c(Nc3ccc(F)cc3)cc21  remaining signal (cell-free assay; 0.5 µM): 89.5%
CCc1ccccc1C(=O)Nc1n[nH]c2c(C)c(F)c(C3C(C#N)=C(C)N(C)C(C)=C3C#N)cc12  remaining binding (cell-free assay; competition with immobilised ligand; 1 µM): 100%
COc1cc(Nc2cnc(C#N)c(O[C@H](C)CN(C)C)n2)ncc1-c1cnn(C)c1  remaining activity (enzyme activity; inhibitor; radiometric; 1 µM): 76%
CS(=O)(=O)Nc1cccc(-c2csc(NC(=O)CSc3nc4nccnc4c(=O)n3CCc3ccccc3)n2)c1  inhibition (enzyme activity; inhibitor; 10 µM): -1%
Cn1c2c(c3ccc(Cl)c(Cl)c31)C(C#N)C(C)(C)NC2=O (centres unmarked)  ΔTm (thermal stability; DSF; 10 µM): -0.5 °C
CC(C)(O)[C@H]1CC[C@H](Nc2ccc3ncc(-c4cccc(C(F)(F)F)c4)n3n2)CC1  remaining activity (enzyme activity; inhibitor; 1 µM): 101%
Cc1sc(C(=O)NC2COC2)cc1-n1cc(NC(=O)Nc2c(F)cccc2Cl)cn1  remaining activity (enzyme activity; inhibitor; 10 µM): 99.5%
COc1cc(-c2cc(-c3ccc(N4CCNCC4)cc3)cnc2C)cc(OC)c1OC  inhibition (enzyme activity; inhibitor; 0.1 µM): 4%
COc1cc(Cl)c(C(=O)N[C@@H](CN[C@H]2CC[C@@H](N)CC2)Cc2ccc(C#N)cc2)cc1-c1ccc(CN[C@H](C)c2ccc(C)cc2)o1  remaining activity (enzyme activity; inhibitor; 1 µM): 115%
CC(C)(C)c1nc2c(s1)c1nc(N)ncc1c1ccc(NS(=O)(=O)c3c(F)cccc3F)c(F)c12  remaining activity (enzyme activity; inhibitor; radiometric; 1 µM): 92%
N#CC1c2c([nH]c3c(Cl)c(Cl)ccc23)C(=O)NC12CCCCC2 (racemic)  ΔTm (thermal stability; DSF; 10 µM): -0.8 °C
COc1cc(/C=C/C(=O)CC(=O)/C=C/c2ccc(O)c(OC)c2)ccc1O  activity vs control (enzyme activity; inhibitor; 1 µM): 91%
O=S(=O)(NC1CCC(c2cc(F)ccc2F)(S(=O)(=O)c2ccc(Cl)cc2)CC1)C(F)(F)F (centres unmarked)  remaining binding (cell-free assay; competition with immobilised ligand; 1 µM): 100%
Cn1c2c(Cl)c(Cl)ccc2c2cc(N)[nH]c(=O)c21  ΔTm (thermal stability; DSF; 10 µM): -0.1 °C
CN(C(=O)c1ccccc1)c1cc(N(C)c2ccc3c(c2)CCc2ccc(C(=O)NCCN4CCOCC4)cc2C3=O)ccc1F  remaining binding (cell-free assay; competition with immobilised ligand; 1 µM): 100%
CCN(CC)CCNC(=O)c1c(C)[nH]c(/C=C2\C(=O)Nc3ccc(F)cc32)c1C  remaining signal (cell-free assay; 0.5 µM): 25.4%
CN1CCN(c2cnc3c(C4CCN(C(=O)c5ccc(OC(F)(F)F)cc5N)CC4)ncnc3c2)CC1  remaining binding (cell-free assay; competition with immobilised ligand; 1 µM): 100%
Cn1c2c(c3ccc(Cl)c(Cl)c31)C(C#N)C1(CCNCC1)NC2=O (racemic)  ΔTm (thermal stability; DSF; 10 µM): -0.4 °C
CNC(=O)c1ccc(Nc2ncc(C(F)(F)F)c(NCc3nccnc3N(C)S(C)(=O)=O)n2)cc1  remaining binding (cell-free assay; competition with immobilised ligand; 0.1 µM): 100%
Cn1c2c(c3ccc(Cl)c(Cl)c31)C(C#N)C1(CCOCC1)NC2=O (centres unmarked)  ΔTm (thermal stability; DSF; 10 µM): -0.4 °C
CN([C@@H]1CCc2c(CC(=O)O)c3cc(S(C)(=O)=O)ccc3n2C1)S(=O)(=O)c1ccc(F)cc1  remaining binding (cell-free assay; competition with immobilised ligand; 1 µM): 95%
CCCS(=O)(=O)Nc1ccc(F)c(C(=O)c2c[nH]c3ncc(-c4ccc(Cl)cc4)cc23)c1F  inhibition (enzyme activity; inhibitor; 1 µM): < 10%
N#Cc1ccc(Nc2ccc3[nH]c(=O)[nH]c3c2)c(Cl)c1  remaining binding (cell-free assay; competition with immobilised ligand; 1 µM): 93%
Cn1c2c(Cl)c(Cl)ccc2c2cn[nH]c(=O)c21  ΔTm (thermal stability; DSF; 10 µM): -0.3 °C
